In paper PMC4358770 (Journal of medicinal chemistry, 2010):

Tests used:
human NPP3 = molecular target: T1, human NPP3 (Homo sapiens, UniProt O14638); assay: NPP3 hydrolysis assay; type: in vitro ADME; conditions: 100 μM ATP (100% reference)
T1 sequence (O14638 1-875): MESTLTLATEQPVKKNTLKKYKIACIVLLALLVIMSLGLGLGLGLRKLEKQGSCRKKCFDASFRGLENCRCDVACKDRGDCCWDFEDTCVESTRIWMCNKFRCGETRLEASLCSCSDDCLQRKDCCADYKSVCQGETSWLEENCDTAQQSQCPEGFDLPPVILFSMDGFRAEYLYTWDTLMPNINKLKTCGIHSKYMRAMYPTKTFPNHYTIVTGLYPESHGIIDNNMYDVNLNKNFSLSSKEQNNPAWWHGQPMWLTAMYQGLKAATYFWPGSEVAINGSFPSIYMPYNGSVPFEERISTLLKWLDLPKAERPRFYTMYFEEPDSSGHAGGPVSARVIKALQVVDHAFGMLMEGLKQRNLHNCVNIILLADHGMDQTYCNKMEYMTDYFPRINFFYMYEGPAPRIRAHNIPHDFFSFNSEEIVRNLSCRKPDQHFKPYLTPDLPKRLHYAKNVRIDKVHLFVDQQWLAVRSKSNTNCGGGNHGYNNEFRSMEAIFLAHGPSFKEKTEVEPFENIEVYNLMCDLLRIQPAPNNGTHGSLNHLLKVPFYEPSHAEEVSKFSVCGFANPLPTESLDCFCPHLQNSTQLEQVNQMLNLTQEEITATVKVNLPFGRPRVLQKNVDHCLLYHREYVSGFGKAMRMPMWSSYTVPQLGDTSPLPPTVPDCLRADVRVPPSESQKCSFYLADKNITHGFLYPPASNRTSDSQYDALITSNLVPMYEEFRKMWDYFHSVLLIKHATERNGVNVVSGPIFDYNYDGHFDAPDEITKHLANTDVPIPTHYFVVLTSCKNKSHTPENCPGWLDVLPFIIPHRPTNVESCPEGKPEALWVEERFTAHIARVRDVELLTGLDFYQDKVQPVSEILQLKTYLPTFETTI

alkaline phosphatase = alkaline phosphatase (Bos taurus, UniProt P19111); assay: Hydrolysis by alkaline phosphatase; conditions: bovine, calf intestine alkaline phosphatase, pH 9.8
[1] = molecular target: calf intestine alkaline phosphatase (Bos taurus, UniProt P19111); assay: Hydrolysis by alkaline phosphatase; conditions: 0.2 mg analogue/77.5 μL, 12.5 units of AP, 37 °C, 3 h
[2] = pKa and ionization of the terminal phosphate/phosphonate; type: physicochemical; conditions: pH 7.4, terminal phosphate/phosphonate
rabbit IOP = conditions: topically applied to New Zealand white rabbits; cited from earlier work
human NPP1 = molecular target: T2, human NPP1 (Homo sapiens, UniProt P22413); assay: NPP1 hydrolysis assay; type: in vitro ADME; conditions: 100 μM ATP (100% reference)
T2 sequence (P22413 1-925): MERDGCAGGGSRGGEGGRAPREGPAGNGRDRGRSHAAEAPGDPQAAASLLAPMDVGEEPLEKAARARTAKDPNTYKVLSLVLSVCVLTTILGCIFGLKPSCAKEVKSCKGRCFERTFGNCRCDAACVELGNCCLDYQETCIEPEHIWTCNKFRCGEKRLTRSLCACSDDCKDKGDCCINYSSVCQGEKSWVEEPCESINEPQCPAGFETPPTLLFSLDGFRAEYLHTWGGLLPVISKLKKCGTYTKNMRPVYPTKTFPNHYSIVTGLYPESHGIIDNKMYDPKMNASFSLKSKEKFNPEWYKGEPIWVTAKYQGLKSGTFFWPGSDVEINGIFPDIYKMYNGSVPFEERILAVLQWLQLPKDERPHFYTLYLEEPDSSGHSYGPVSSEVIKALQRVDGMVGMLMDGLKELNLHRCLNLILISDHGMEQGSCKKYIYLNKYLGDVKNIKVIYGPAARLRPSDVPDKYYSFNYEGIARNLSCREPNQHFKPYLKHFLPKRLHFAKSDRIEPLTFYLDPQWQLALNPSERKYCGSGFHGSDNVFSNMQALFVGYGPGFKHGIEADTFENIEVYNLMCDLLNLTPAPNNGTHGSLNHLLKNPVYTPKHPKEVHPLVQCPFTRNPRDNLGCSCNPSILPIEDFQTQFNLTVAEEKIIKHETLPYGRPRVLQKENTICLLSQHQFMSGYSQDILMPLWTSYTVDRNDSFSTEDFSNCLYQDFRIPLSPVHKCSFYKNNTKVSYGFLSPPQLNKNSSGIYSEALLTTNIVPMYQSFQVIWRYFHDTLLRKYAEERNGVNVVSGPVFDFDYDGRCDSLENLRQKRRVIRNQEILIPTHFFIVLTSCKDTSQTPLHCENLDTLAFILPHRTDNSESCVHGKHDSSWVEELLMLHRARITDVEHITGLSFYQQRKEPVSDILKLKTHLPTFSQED

[3] = cited from earlier work
NTPDase2 = molecular target: T3, NTPDase2 (Homo sapiens, UniProt Q9Y5L3); assay: NTPDase2 hydrolysis assay; type: in vitro ADME; conditions: 100 μM ATP (100% reference)
T3 sequence (Q9Y5L3 1-495): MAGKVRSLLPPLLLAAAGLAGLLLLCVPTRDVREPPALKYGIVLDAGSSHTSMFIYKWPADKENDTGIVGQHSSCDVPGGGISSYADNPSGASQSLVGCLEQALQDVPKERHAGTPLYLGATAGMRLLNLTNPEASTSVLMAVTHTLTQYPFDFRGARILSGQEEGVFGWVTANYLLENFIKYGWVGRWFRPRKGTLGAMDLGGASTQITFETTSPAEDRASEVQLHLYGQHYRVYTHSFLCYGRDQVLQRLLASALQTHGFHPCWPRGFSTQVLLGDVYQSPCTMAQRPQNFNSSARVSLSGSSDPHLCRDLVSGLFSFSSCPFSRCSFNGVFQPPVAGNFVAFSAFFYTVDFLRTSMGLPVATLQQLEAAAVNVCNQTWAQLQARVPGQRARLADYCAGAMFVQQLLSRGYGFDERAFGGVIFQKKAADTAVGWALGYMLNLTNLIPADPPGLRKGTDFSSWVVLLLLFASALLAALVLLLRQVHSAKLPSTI
Summary of the method: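 Enzymes were transiently expressed in COS-7 cells. Crude protein extracts were made by sonication, 300g clearing at 4 °C and storage at −80 °C, with protein measured by Bradford. Extract was preincubated 3 min at 37 °C in Tris-Ringer buffer, pH 7.4. […] Activity of untransfected-cell extract was subtracted.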

calf intestine alkaline phosphatase, sequence (P19111 20-533): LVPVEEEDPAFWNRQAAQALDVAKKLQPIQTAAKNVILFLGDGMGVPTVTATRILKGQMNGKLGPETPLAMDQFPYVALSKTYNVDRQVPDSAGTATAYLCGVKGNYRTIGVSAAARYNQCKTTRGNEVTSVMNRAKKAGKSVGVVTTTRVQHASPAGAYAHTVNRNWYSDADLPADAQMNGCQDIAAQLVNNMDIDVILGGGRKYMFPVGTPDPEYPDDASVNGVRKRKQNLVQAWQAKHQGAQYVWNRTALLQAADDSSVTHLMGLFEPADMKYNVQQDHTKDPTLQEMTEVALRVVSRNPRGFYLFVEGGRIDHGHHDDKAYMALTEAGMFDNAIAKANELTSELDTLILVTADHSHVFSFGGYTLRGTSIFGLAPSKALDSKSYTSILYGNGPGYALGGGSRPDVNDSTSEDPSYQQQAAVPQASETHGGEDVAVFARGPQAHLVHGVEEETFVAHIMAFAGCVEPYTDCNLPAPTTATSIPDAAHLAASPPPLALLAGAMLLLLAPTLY
alkaline phosphatase, sequence (P19111 20-533): as above

Question: For `Nc1ncnc2c1ncn2[C@@H]1O[C@H](COP(=O)(O)OP(=O)(O)OP(=O)(O)O)[C@@H](O)[C@H]1O` [ATP], which “hydrolysis rate by NPP3” value (human NPP3) is on record?
Answer: 245 nmol nucl·min^−1·mg protein^−1

Question: And the half-life at 2.58 mg/mL (alkaline phosphatase)?
Answer: 1.4 h

Question: And the “degradation by alkaline phosphatase after 3 h” value [1]?
Answer: 96%

Question: And the “fraction ionized at physiological pH” value [2]?
Answer: 91%

Question: What about the “effect on IOP (increase or reduction)” value (rabbit IOP) of the same molecule?
Answer: reduced

Question: What about the “hydrolysis rate by NPP1” value (human NPP1) of the same molecule?
Answer: 619 nmol nucl·min^−1·mg protein^−1

Question: What about the “t1/2 in human blood serum” value [3] of the same molecule?
Answer: 3.6 h

Question: What about the “hydrolysis rate by NTPDase2” value (NTPDase2) of the same molecule?
Answer: 1006 ± 60 nmol Pi·min^−1·mg protein^−1
